From article PMC7115506 (European Journal of Medicinal Chemistry, 2018)

Assays:
[1] = tested on: human leukemia K562 cells; assay: MTT cytotoxic activity assay, K562; assay type: cell-based; details: for enhancement of potency compared to that of 2d: ratio to 2d, K562; for IC50: read-out: IC50 K562, MTT, 48 h
Outline: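 K562 cells at 5 × 10^4 cells/ml were plated for 2 h, then exposed to test compound at 10–100,000 nM for 48 h. MTT (5 mg/mL stock) was added for a further 4 h and read on a plate reader. DMSO-treated controls were set as 100% viability. IC50 came from nonlinear regression over three independent assays.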

K562 cells [2] = assay: Flow cytometric analysis of apoptosis; assay type: cell-based, human; details: 30 nM; 48 h
Outline: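 K562 cells (RPMI-1640, 10% FBS) were seeded in six-well plates and given DMSO or test compound at 30 or 300 nM for 0, 6, 12, 24 and 48 h. Cells were washed twice in ice-cold PBS, resuspended in binding buffer, then stained with Annexin V-FITC (10 min) and PI at 50 μg/mL (10 min) at room temperature in the dark. Flow cytometry with quadrant statistics.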

HepG2 cells [3] = assay: Wound healing assay; assay type: cell-based, human; details: 48 h, DMSO 184.89 μm
HepG2 cells [4] = assay: Transwell assay; assay type: cell-based, human; details: 10 nM, 30 nM, 100 nM; 24 h
HUVEC cells = assay: Tube forming assay on Matrigel; assay type: cell-based, human; details: 10 nM, 30 nM, 100 nM; 12 h
K562 cells [5] = assay: Morphological changes by microscopy; assay type: cell-based, human; details: 30 nM
Outline: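 K562 cells were kept in RPMI-1640 with 10% FBS, 2.05 mM glutamine and 1% penicillin/streptomycin at 37 °C and 5% CO2. They were exposed to test compound at 30 nM, and morphology was compared with DMSO-treated cells.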

liver cancer HepG2 cells = assay: MTT cytotoxic activity assay, HepG2; assay type: cell-based, human; details: read-out: IC50 HepG2

| Compound | enhancement of potency compared to that of 2d [1] | IC50 [1] [nM] | IC50 (liver cancer HepG2 cells) [nM] | further results |
| --- | --- | --- | --- | --- |
| COc1ccc(-c2ccc3c(c2)C(=O)C(=O)N3Cc2ccc(OC)c(OC)c2)cc1 [2q, 1-(3,4-dimethoxybenzyl)-5-(4-methoxyphenyl)indoline-2,3-dione] | 8–25 folds |  |  |  |
| COc1ccc(CN2C(=O)C(=O)c3cc(-c4ccc(OC)cc4)ccc32)cc1 [compound 2m, 1-(4-methoxybenzyl)-5-(4-methoxyphenyl)indoline-2,3-dione] | 8–25 folds |  |  | apoptotic rate of K562 cells (K562 cells [2]): 43.4%; The distance of migration (HepG2 cells [3]; 10 nM): 162.89 μm; The distance of migration (HepG2 cells [3]; 30 nM): 135.22 μm; The distance of migration (HepG2 cells [3]; 100 nM): 96.24 μm; effect on HepG2 cells migration (transwell) (HepG2 cells [4]): could inhibit the HepG2 cells migration and have a dose-dependent inhibitory effect; effect on tube formation of HUVEC cells (HUVEC cells): could inhibit the angiogenesis of HUVEC cells and have a dose-dependent inhibitory effect; morphological change: elongated cells (G2/M arrest morphology) (K562 cells [5]; 6 h, vs DMSO-treated cells): elongated cells increased significantly; morphological change: apoptotic cells (K562 cells [5]; 24 h): apoptotic cells were clearly observed |
| COc1ccc(-c2ccc3c(c2)C(=O)C(=O)N3Cc2ccccc2OC)cc1 [2o, 1-(2-methoxybenzyl)-5-(4-methoxyphenyl)indoline-2,3-dione] | 8–25 folds |  |  |  |
| (Z)-methyl 2-(1-(4-methoxybenzyl)-5-(4-methoxyphenyl)-2-oxoindolin-3-ylidene)acetate [5e] |  | 1900 ± 140 | 4730 ± 1240 |  |
| COc1ccc(CN2C(=O)C(=O)c3cc(-c4ccc(C(C)(C)C)cc4)ccc32)cc1 [compound 4e, 5-(4-(tert-butyl)phenyl)-1-(4-methoxybenzyl)indoline-2,3-dione] |  |  |  | drop of cytotoxic activity from that of 4k ([1]; ratio to 4k): 15 folds |
| 1-(3,5-dimethylbenzyl)-5-(4-methoxyphenyl)indoline-2,3-dione [2p] |  | 140 ± 30 | 410 ± 30 |  |
| (Z)-ethyl 2-(1-(4-methoxybenzyl)-5-(4-methoxyphenyl)-2-oxoindolin-3-ylidene)acetate [5d] |  | 1240 ± 540 | 3390 ± 270 |  |
| 1-(4-methoxybenzyl)-5-(thiophen-3-yl)indoline-2,3-dione [compound 4r] |  | 80 ± 40 | 3670 ± 1400 |  |
| COc1ccc(-c2ccc3c(c2)C(=O)C(=O)N3Cc2ccc3c(c2)OCO3)cc1 [2v, 1-(benzo[d] [1, 3]dioxol-5-ylmethyl)-5-(4-methoxyphenyl)indoline-2,3-dione] | 8–25 folds |  |  |  |
